Laboratory results taken from ChEMBL document CHEMBL5678799 (Biochem J, 2009).
Active and inactive are the calls of the source. The rule behind the calls is not given here.

Assays:
[1] = target: Dual specificity tyrosine-phosphorylation-regulated kinase 1A (Homo sapiens) (UniProt Q13627); assay: Inhibition of recombinant human N-terminal GST-tagged DYRK1A (1 to 502 residues) expressed in Escherichia coli assessed as remaining activity at 1 uM using KKISGRLSPIMTEQ as substrate incubated for 30 mins in presence of [gamma-33P]ATP by filter binding method relative to control
Method in brief: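 Run robotically for 30 min at 21 °C under linear conditions. Compound at 1 or 10 µM. Percentage activity remaining versus control without compound, triplicate mean ± S.D.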

mTORC1 (Homo sapiens) [2] = target: T1, mTORC1 (Homo sapiens) (UniProt P42345+Q8N122+Q9BVC4); conditions: HEK293, dose 30-1000 nM, time 30.0 min
[3] = target: Serine/threonine-protein kinase Nek2 (Homo sapiens) (UniProt P51955); assay: Inhibition of recombinant human N-terminal His6-tagged NEK2A (1 to 445 residues) expressed in baculovirus infected Sf21 cells assessed as remaining activity at 1 uM using RFRRSRRMI as substrate incubated for 30 mins in presence of [gamma-33P]ATP by filter binding method relative to control
Serine/threonine-protein kinase Nek2 (Homo sapiens), sequence (P51955 whole entry, the tested form may be a part): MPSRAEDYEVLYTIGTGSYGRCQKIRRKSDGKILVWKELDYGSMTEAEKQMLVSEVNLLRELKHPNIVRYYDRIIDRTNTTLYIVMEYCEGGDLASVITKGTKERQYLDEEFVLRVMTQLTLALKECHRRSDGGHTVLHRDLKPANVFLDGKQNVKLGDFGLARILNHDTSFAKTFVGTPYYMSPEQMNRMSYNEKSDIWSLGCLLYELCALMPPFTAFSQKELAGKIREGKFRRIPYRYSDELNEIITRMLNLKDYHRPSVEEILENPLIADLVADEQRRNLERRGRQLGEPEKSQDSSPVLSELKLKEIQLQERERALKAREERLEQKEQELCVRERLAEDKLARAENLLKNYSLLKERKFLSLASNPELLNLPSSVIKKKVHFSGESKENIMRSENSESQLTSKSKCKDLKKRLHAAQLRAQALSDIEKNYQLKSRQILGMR

[4] = target: Serine/threonine-protein kinase mTOR (Mus musculus) (UniProt Q9JLN9); assay: Inhibition of mTOR in MEF cells assessed as reduction in 4E-BP1 phosphorylation at T37/46 residues at 1 uM incubated for 30 mins by immunoblot analysis; format: cell-based
Method in brief: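 Cells (MEFs, wild-type or knockout, or HeLa) kept in 10% serum, then exposed 30 min to inhibitor or vehicle at the stated level. Washed twice in ice-cold PBS and lysed in Tris lysis buffer with CHAPS, phosphatase and protease inhibitors. Lysates cleared at 18000 g and immunoblotted with phospho-specific antibodies and ECL detection. Blots are representative of three experiments.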

[5] = target: Serine/threonine-protein kinase PAK 6 (Homo sapiens) (UniProt Q9NQU5); assay: Inhibition of recombinant human N-terminal GST-tagged PAK6 (2 to 681 residues) expressed in Escherichia coli assessed as remaining activity at 10 uM using RRRLSFAEPG as substrate incubated for 30 mins in presence of [gamma-33P]ATP by filter binding method relative to control
Serine/threonine-protein kinase PAK 6 (Homo sapiens), sequence (Q9NQU5 whole entry, looked up, the tested form may be a part): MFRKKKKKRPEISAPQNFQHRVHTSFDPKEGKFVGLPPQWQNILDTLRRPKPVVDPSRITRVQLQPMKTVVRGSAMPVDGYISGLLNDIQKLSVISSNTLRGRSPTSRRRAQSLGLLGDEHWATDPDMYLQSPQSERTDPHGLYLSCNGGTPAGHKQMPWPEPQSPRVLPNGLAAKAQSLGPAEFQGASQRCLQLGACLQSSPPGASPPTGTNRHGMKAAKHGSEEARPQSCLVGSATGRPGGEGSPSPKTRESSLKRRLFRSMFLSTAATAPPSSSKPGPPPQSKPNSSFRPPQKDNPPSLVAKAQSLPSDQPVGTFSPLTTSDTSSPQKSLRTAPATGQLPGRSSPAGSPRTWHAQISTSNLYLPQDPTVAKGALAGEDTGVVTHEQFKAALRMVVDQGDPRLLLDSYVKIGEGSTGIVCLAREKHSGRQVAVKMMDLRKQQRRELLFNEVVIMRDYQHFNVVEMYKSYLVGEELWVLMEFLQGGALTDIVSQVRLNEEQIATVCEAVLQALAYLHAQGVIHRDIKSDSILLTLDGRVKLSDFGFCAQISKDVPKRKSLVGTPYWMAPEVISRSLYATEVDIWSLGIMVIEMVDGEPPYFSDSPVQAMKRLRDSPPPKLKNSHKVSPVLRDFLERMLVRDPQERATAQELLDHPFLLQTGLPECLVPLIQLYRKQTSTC
Method in brief: (§1)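 Panel assays were run for 30 min at 21 °C, within the linear range for time and enzyme. […] Results are percent activity remaining relative to compound-free control, averaged from triplicate ± S.D.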

[6] = target: MAP kinase-interacting serine/threonine-protein kinase 1 (Homo sapiens) (UniProt Q9BUB5); assay: Inhibition of recombinant human N-terminal GST-tagged C-terminal His6-tagged MNK1 (2 to 424 residues) expressed in Escherichia coli assessed as remaining activity at 10 uM using eIF4E as substrate incubated for 30 mins in presence of [gamma-33P]ATP by filter binding method relative to control
MAP kinase-interacting serine/threonine-protein kinase 1 (Homo sapiens), sequence (Q9BUB5 whole entry, looked up, the tested form may be a part): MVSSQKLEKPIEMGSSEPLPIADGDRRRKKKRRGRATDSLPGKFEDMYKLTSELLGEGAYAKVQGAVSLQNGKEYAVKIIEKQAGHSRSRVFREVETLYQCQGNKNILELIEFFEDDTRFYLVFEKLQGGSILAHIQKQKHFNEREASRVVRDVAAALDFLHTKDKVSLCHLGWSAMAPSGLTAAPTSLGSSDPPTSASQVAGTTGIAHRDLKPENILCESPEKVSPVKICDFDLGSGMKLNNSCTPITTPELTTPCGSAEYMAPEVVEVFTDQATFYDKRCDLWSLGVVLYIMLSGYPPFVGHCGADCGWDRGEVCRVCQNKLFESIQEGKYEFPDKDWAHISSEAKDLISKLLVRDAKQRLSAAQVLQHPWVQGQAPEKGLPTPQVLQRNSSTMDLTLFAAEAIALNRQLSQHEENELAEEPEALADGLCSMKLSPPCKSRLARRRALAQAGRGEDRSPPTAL

[7] = test system: Serine/threonine-protein kinase Sgk1 (Homo sapiens), O00141 [S422D]; assay: Inhibition of recombinant human His6-tagged SGK1 S422D mutant (60 to 431 residues) expressed in baculovirus infected Sf21 cells assessed as remaining activity at 1 uM using GRPRTSSFAEGKK as substrate incubated for 30 mins in presence of [gamma-33P]ATP by filter binding method relative to control
Serine/threonine-protein kinase Sgk1 (Homo sapiens), O00141 [S422D], sequence (O00141 whole entry S422D, the tested form may be a part): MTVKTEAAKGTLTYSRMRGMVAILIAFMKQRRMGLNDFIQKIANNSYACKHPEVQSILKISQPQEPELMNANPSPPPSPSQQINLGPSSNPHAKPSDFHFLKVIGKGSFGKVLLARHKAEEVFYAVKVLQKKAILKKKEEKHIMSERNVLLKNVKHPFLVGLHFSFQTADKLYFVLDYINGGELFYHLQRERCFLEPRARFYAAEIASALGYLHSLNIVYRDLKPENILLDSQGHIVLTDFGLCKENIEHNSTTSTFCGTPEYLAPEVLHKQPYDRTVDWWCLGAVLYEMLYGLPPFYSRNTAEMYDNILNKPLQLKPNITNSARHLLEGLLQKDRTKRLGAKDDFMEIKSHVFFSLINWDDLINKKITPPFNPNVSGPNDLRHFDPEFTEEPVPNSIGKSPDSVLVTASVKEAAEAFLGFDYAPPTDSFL
Method in brief: (§2)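 Incubations ran robotically for 30 min at room temperature (21 °C) under linear conditions. Results are percent activity remaining versus controls without compound, as the mean of triplicates ± S.D.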

[8] = target: cAMP-dependent protein kinase catalytic subunit alpha (Homo sapiens) (UniProt P17612); assay: (§3) Inhibition of recombinant human N-terminal GST-tagged PKAalpha (2 to 351 residues) expressed in Escherichia coli assessed as remaining activity at 1 uM using Kemptide as substrate incubated for 30 mins in presence of [gamma-33P]ATP by filter binding method relative to control; method in brief: as §1
[9] = target: CDK2/Cyclin A2 (Homo sapiens) (UniProt P24941+P20248); assay: as §3, with “CDK2” for “PKAalpha”, “298 residues)/N-terminal GST-tagged Cyclin A2 (171 to 432” for “351”, “YSPTSPSYSPTSPSYSPTSPKKK” for “Kemptide”; method in brief: as §2
mTORC2 (Homo sapiens) = mTORC2 (Homo sapiens) (UniProt P42345+Q6R327+Q9BVC4+Q9BPZ7); conditions: HEK293, dose 30-1000 nM, time 30.0 min
[10] = test system: Ribosomal protein S6 kinase beta-1 (Homo sapiens), P23443 [T412E]; assay: Inhibition of recombinant human His6-tagged S6K1 T412E mutant (1 to 421 residues) expressed in baculovirus infected Sf21 cells assessed as remaining activity at 1 uM using KKRNRTLTV as substrate incubated for 30 mins in presence of [gamma-33P]ATP by filter binding method relative to control; method in brief: as §2
Ribosomal protein S6 kinase beta-1 (Homo sapiens), P23443 [T412E], sequence (P23443 whole entry T412E, looked up, the tested form may be a part): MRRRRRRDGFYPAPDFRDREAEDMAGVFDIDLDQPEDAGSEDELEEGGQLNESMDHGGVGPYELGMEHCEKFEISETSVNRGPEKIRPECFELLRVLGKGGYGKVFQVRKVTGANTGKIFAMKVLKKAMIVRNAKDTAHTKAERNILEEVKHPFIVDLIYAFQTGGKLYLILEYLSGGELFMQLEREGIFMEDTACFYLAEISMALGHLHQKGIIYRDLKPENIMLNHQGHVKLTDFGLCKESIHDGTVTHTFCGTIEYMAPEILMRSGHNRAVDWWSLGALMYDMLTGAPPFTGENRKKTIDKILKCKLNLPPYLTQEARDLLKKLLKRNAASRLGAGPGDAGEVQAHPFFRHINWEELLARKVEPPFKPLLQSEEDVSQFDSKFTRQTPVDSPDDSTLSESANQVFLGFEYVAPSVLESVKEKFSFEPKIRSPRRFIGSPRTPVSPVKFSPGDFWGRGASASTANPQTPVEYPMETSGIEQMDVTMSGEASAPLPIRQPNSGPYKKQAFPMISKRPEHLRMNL

mTORC1 (Homo sapiens) [11] = target: T1, mTORC1 (Homo sapiens); conditions: HEK293, dose 30-1000 nM, time 30.0 min; remark: listed apart in the source
[12] = target: MAP kinase-activated protein kinase 2 (Homo sapiens) (UniProt P49137); assay: Inhibition of recombinant human N-terminal GST/C-terminal Myc-tagged MAPKAPK2 (46 to 400 residues) expressed in Escherichia coli assessed as remaining activity at 10 uM using KKLNRTLSVA as substrate incubated for 30 mins in presence of [gamma-33P]ATP by filter binding method relative to control; method in brief: as §2
MAP kinase-activated protein kinase 2 (Homo sapiens), sequence (P49137 whole entry, looked up, the tested form may be a part): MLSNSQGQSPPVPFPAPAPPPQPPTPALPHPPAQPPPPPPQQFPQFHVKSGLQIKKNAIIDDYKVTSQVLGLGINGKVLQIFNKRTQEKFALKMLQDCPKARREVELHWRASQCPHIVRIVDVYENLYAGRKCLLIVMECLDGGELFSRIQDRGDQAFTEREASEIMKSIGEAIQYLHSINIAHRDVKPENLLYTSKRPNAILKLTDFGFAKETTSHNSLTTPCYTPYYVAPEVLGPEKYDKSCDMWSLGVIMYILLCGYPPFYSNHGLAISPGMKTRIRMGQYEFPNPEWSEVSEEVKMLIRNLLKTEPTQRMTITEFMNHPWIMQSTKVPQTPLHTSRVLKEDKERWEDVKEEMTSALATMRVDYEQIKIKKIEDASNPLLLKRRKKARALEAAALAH

[13] = target: Calcium/calmodulin-dependent protein kinase kinase 2 (Homo sapiens) (UniProt Q96RR4); assay: Inhibition of recombinant human N-terminal GST-tagged CAMKKbeta (1 to 541 residues) expressed in Escherichia coli assessed as remaining activity at 10 uM using DGEFLRTSCGSPNYAARRR as substrate incubated for 30 mins in presence of [gamma-33P]ATP by filter binding method relative to control
Calcium/calmodulin-dependent protein kinase kinase 2 (Homo sapiens), sequence (Q96RR4 2-588 limits assumed): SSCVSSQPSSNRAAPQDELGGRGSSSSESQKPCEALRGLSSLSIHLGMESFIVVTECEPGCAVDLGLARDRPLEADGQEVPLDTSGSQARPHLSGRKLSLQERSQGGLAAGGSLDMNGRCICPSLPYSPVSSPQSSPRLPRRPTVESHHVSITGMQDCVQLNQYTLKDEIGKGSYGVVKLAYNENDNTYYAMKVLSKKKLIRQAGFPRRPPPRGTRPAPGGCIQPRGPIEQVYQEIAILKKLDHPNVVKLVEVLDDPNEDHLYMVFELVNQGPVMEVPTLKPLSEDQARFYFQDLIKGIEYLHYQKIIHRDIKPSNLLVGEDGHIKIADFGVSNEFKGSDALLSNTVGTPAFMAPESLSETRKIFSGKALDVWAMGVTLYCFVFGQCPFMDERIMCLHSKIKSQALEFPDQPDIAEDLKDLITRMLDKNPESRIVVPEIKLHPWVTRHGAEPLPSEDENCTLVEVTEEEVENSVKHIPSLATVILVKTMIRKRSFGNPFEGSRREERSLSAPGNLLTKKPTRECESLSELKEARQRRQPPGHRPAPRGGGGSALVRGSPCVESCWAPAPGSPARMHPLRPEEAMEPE
Method in brief: (§4)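 Robotic radiometric panel assay, 30 min at room temperature (21 °C), with 10 mM magnesium acetate. […] Compound at 1 or 10 µM. Residual activity expressed relative to compound-free control; triplicate average ± S.D.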

[14] = target: Casein kinase I isoform delta (Homo sapiens) (UniProt P48730); assay: Inhibition of recombinant human N-terminal GST-tagged CK1delta (1 to 415 residues) expressed in Escherichia coli assessed as remaining activity at 1 uM using RRKDLHDDEEDEAMSITA as substrate incubated for 30 mins in presence of [gamma-33P]ATP by filter binding method relative to control; method in brief: as §4
Casein kinase I isoform delta (Homo sapiens), sequence (P48730 whole entry, looked up, the tested form may be a part, canonical isoform): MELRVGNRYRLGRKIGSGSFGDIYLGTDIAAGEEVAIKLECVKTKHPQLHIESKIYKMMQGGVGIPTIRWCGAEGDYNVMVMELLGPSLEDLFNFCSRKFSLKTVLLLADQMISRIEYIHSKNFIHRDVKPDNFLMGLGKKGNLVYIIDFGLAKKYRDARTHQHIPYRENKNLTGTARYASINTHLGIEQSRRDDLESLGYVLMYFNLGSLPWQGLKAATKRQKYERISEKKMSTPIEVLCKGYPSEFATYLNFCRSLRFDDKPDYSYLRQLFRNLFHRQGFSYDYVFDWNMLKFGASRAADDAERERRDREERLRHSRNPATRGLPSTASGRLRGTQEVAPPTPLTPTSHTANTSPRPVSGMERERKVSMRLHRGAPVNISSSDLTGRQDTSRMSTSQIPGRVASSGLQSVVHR

[15] = target: Serine/threonine-protein kinase pim-3 (Homo sapiens) (UniProt Q86V86); assay: Inhibition of recombinant human N-terminal His6-tagged PIM3 (2 to 326 residues) expressed in baculovirus infected Sf21 cells assessed as remaining activity at 1 uM using RSRHSSYPAGT as substrate incubated for 30 mins in presence of [gamma-33P]ATP by filter binding method relative to control
mTORC1 (Homo sapiens) [16] = target: T1, mTORC1 (Homo sapiens); conditions: HEK293, dose 30-1000 nM, time 30.0 min; remark: listed apart in the source

For COc1ccc(-c2ccc3c(N4CCOCC4)nc(N4C[C@@H](C)O[C@@H](C)C4)nc3n2)cc1CO [Ku-0063794], the Activity [1] was 94%, the inhibition (mTORC1 (Homo sapiens) [2]) was “Active” and the Activity [3] was 92%. For the same compound, the inhibition [4] was “Active”, the Activity [5] was 100% and the Activity [6] was 75%. For the same compound, the Activity [7] was 76%, the Activity [8] was 115% and the Activity [9] was 89%. The inhibition (mTORC2 (Homo sapiens)) was “Dose-Dependent Effect”, the Activity [10] was 104% and the inhibition (mTORC1 (Homo sapiens) [11]) was “Dose-Dependent Effect”. The Activity [12] was 81%, the Activity [13] was 94% and the Activity [14] was 112%. For the same compound, the Activity [15] was 114% and the inhibition (mTORC1 (Homo sapiens) [16]) was “Active”.
